Compound activity as filed in PubChem.
Shown are actives, neighbours in structure and some others; about 3.8% of the full set was active somewhere.
KCNK9 block – KCNK9 potassium channel inhibitors, primary screen, HEK293 cells, thallium flux. FluxOR thallium flux fluorescence; active compounds read low. B-score at 10 µM. 310,000 compounds, 1.2% hits. AID 488922, 2010;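 active means ratio B-score over 3 SD below the library mean, with starting fluorescence within 5 SD of its mean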;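 further: negative B-score means less thallium flux so channel inhibition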
Target sequence (Q9NPC2 whole entry, looked up): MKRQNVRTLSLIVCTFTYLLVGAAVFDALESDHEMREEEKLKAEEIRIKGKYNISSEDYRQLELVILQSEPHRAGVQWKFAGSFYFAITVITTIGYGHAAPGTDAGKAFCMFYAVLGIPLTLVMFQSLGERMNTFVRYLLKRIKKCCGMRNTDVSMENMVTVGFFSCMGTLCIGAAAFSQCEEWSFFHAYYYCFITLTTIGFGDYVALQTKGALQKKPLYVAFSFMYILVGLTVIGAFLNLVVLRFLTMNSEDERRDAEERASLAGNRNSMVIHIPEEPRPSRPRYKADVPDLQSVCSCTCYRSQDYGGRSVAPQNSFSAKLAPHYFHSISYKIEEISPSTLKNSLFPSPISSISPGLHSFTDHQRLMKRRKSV
Kir21 block – inhibitors of mouse Kir2.1 inward-rectifier potassium channel; Inward rectifier potassium channel 2 (Mus musculus), P35561; HEK293-Kir2.1, FluxOR thallium flux fluorescence; active compounds read low; B-score at 10 µM; 310,000 compounds, 0.85% hits;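 active means fluorescence ratio B-score at or below minus 3 SD of library scores, with starting-brightness B-score within 2 SD, cut at about -4.2 in these data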;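 further: channel flux triggered by added potassium and thallium sulfate stimulus; B-score of peak minus minimum fluorescence over baseline after thallium stimulus; more negative B-score means stronger Kir2.1 block with less thallium influx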
hERG protect – hERG rescue from dofetilide block, primary screen, cell-based, CHO-hERG, FluxOR thallium flux, dofetilide IC70; activation (rescue from dofetilide block), less the hit threshold, % at 10 µM; dofetilide IC70 present; AID 1511, 2009; 310,000 compounds, 0.51% hits;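 active means activation above the mean of controls blocked by dofetilide plus 5 SD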;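 further: thallium influx through hERG after potassium depolarization seen as dye fluorescence rise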
KCNQ1 pot – potentiators or activators of KCNQ1 channel, primary screen, cell-based, thallium flux, high-throughput; Potassium voltage-gated channel subfamily KQT member 1 (Homo sapiens), P51787; CHO-K1 KCNQ1, thallium flux FluxOR fluorescence; active compounds read high; B-score at 10 µM; 310,000 compounds, 0.35% hits; AID 2648, 2010;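 active means fluorescence ratio B-score, a plate-corrected score, at least three library SD, with initial intensity B-score within 5 SD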
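assay system = CHO-K1 cells stably expressing KCNQ1 | medium = assay buffer, equal DMSO in all wells | timing = 37 °C overnight plating, 90-min dark dye load, 20-min compound pretreatment | measured by = kinetic FluxOR thallium fluorescence, 10-s 1-Hz baseline, 110-s post-stimulus read | measure = fluorescence change relative to baseline, converted to B score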
KCNK3 inh – human KCNK3 channel inhibitors, primary screen, CHO cells, FluxOR thallium flux, B-score | 340,000 compounds, 0.84% hits | FluxOR fluorescence; active compounds read low | B-score at 10 µM;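 active means B-score under library mean minus 4 SD, starting fluorescence ratio at most library mean plus 5 SD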;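 further: more negative B-score means stronger inhibition of thallium flux through KCNK3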
KCNQ1 inh – inhibitors of human KCNQ1 channel, primary screen, cell-based, thallium flux, high-throughput; AID 2642, 2010; B-score at 10 µM; Potassium voltage-gated channel subfamily KQT member 1 (Homo sapiens), P51787; 310,000 compounds, 1.3% hits; CHO-K1 KCNQ1, FluxOR thallium flux fluorescence; active compounds read high;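 active means compounds whose thallium flux B-score, printed positive for inhibition, exceeds three library SD while starting fluorescence stays within three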;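 further: channel opened by potassium depolarization with thallium stimulus after 20 min compound exposure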
KCNK9 inh conf – KCNK9 potassium channel inhibitors, confirmation, HEK293 cells, thallium flux, duplicate; FluxOR thallium flux fluorescence; 4,900 compounds, 43% hits; inhibition, % at 10 µM; shares compounds with KCNK9 block;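 active means thallium signal inhibited by more than 5 SD of the compound-free buffer control wells, on both duplicate plates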
Kir21 sel – mouse Kir2.1 channel inhibition, confirmation, selectivity assay for KCNK9 modulator project, cell-based, HEK293, thallium flux | shares compounds with KCNK9 block | Kir2.1 cells, FluxOR thallium flux fluorescence | inhibition, % at 10 µM | 4,900 compounds, 4% hits | AID 492993, 2010;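 active means thallium signal drop more than 5 SD beyond the mean of the no-compound control wells, seen in both duplicate plates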;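 further: signal is fluorescence rise after thallium addition divided by baseline fluorescence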
HEK293 Tl ctr – thallium flux in non-induced HEK293 cells, confirmation, counter-screen for KCNK9 inhibitor project, cell-based, second counter screen, non-induced KCNK9-HEK293. shares compounds with KCNK9 block. FluxOR thallium flux. inhibition, % at 10 µM. 4,900 compounds, 40% hits. AID 492997, 2010;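 active means thallium signal drop beyond 5 SD of the untreated control mean, on both duplicate plates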
Hits are given with their value; - = inactive; . = no result shown.

SMILES	KCNK9 block	Kir21 block	hERG protect	KCNQ1 pot	KCNK3 inh	KCNQ1 inh	KCNK9 inh conf	Kir21 sel	HEK293 Tl ctr
COc1ccc2oc(=O)c(C(=O)N3CCN(C(=O)c4ccco4)CC3)cc2c1	-	-	-	-	-	-	.	.	.
Fc1ccc(CNc2nc3ccccc3n3cnnc23)cc1	-	-	-	-	-	-	.	.	.
CCOC(=O)C1(CCc2ccccc2)CCN(Cc2ccc(C(=O)OC)cc2)CC1	-	-	-	-	-	-	.	.	.
CCN(CC)S(=O)(=O)c1ccc(N2CCOCC2)c(NC(=O)c2cc3ccccc3oc2=O)c1	-11.6	-	-	-	-	-	55.0%	-	-
COc1ccc(NC(=O)CN2CCN(c3ccc(C)cc3C)CC2)cc1	-	-	-	-	-	-	-	-	-
O=C(CN1CCN(CC(=O)Nc2ccccc2Cl)CC1)Nc1ccc(F)c(F)c1	-	-	-	-	-	-	.	.	.
CC(OC(=O)c1ccccc1NS(=O)(=O)c1cccc(C(F)(F)F)c1)C(=O)N(C)Cc1ccccc1 (stereo not given)	-13	-	-	-	-	-	64%	-	31%
CSc1ccc(CN(C)C(=O)CCNS(=O)(=O)c2ccc(C)c(C)c2)cc1	-	-	-	-	-	-	-	-	-
CCOc1ccc(Cc2c(Cl)nc(SC)nc2OC)cc1	-	-	-	-	-	-	-	-	26%
Oc1ccc(/C=N/Nc2ncc(Cl)cc2Cl)cc1	-	-	-	-	-	-	.	.	.
Cc1cccc(C)c1NC(=O)C(C)c1ccc(-c2ccccc2)c(F)c1 (stereo not given)	-10	-	-	-	-	-	47%	-	46%
CN1C(=O)C2C3c4ccccc4C(c4ccccc43)[C@@H]2C1=O (stereo not given in full)	-	-	-	-	-	-	.	.	.
COc1ccc(C2Nc3ccccc3C(=O)N2Cc2ccco2)cc1COc1ccc(F)cc1 (stereo not given)	-9	-	-	-	-	-	35%	-	36%
CCC(CO)n1c(SCc2cc(=O)oc3cc(C)ccc23)nc2ccccc2c1=O (stereo not given)	-12	-	-	-	-	-	53%	-	26%
Cn1c(=O)c(C(=O)NCc2ccccc2)c(O)c2ccccc21	-	-	-	-	-	-	.	.	.
Cc1ccc(-c2csc(NC(=O)c3cccc(C)c3)c2C(=O)O)cc1	-	-	-	-	-	-	-	-	-
C/C(=N\NC(=O)c1nn(C)c(C)c1Br)c1ccc(NC(=O)c2ccccc2F)cc1	-11.6	-	-	-	-	-	63.5%	-	26.0%
COc1ccc(NC(=O)c2ccccc2Oc2ccccc2)c(OC)c1	-8.4	-	-	-	-	-	55%	-	30%
Cc1ccc2c(c1)C(=O)CC(c1ccc3c(c1)OCCO3)O2 (stereo not given)	-	-	-	-	-	-	.	.	.
COc1ccc2nc(N3C(=O)CNC3=S)sc2c1	-	-	-	-	-	-	.	.	.
CCOc1ccccc1OCCCOc1ccc(C)cc1Cl	-	-	-	-	-	-	-	-	32%
COc1cccc(Oc2ccc(C(F)(F)F)cc2N)c1	-8.4	-	-	-	-	-	54%	-	32%
Cc1coc2cc3oc(=O)c(Cc4ccccc4)c(C)c3cc12	-	-	-	-	-	-	.	.	.
CN1CC(c2ccccc2)C2(SC(=S)N(Cc3ccco3)C2=O)C12C(=O)Nc1ccccc12 (stereo not given)	-	-	-	-	-	-	.	.	.
CCc1ccc(CSc2nccn2-c2ccccc2)cc1	-	-4.89	-	-	-	-	-	-	-
SMILES	KCNK9 block	Kir21 block	hERG protect	KCNQ1 pot	KCNK3 inh	KCNQ1 inh	KCNK9 inh conf	Kir21 sel	HEK293 Tl ctr
CC1Cc2ccccc2N1C(=O)c1cc2sccc2n1Cc1ccc(F)cc1 (stereo not given)	-9.82	-	-	-	-	8	37.0%	-	23.0%
c1ccc(Cc2nnc(Sc3ccccc3)c3ccccc23)cc1	-8.5	-	-	-	-	-	46%	-	37%
CCn1cc(CCCC(=O)NCc2ccc(OC)cc2)c2ccccc21	-	-	-	-	-	-	-	-	-
CCS(=O)(=O)C1=NN2C(=N)/C(=C\c3ccc(OS(=O)(=O)c4ccccc4)cc3)C(=O)N=C2S1	-	-	-	-	-	-	.	.	.
COc1cc(C2=NOC(C(=O)NCc3cccnc3)C2)cc(OC)c1OC (stereo not given)	-8.6	-	-	-	-	-	26%	-	-
Cc1cc(C)c(C(=O)OCC(=O)Nc2cccc(S(=O)(=O)N3CCCCC3)c2)c(C)c1	-	-	-	-	-	6	-	-	-
Cc1sc(NC(=O)c2ccco2)c(C(c2cccnc2)N2CCN(CCO)CC2)c1C (stereo not given)	-	-	-	-	-	-	.	.	.
Cc1ccc(C)c(-c2cc(C(=O)N/N=C/c3cccnc3)c3ccccc3n2)c1	-12.9	-	-	-	-9.95	-	53.5%	-	31.5%
CCOC(=O)C1=C(C)OC(N)=C(C#N)C1c1cc(Cl)c(OCC(N)=O)c(OC)c1 (stereo not given)	-	-	-	-	-	-	.	.	.
O=S(=O)(Nc1ccc(S(=O)(=O)Nc2ncccn2)cc1)c1ccc(Cl)cc1	-	-	-	-	-	-	.	.	.
O=C(NCC(c1ccco1)N1CCc2ccccc2C1)c1cccc(Br)c1 (stereo not given)	-12.2	-	-	-	-	-	-	-	25.5%
CC(C)CCN1CCN(Cc2ccon2)CC1CCO (stereo not given)	-	-	-	-	-	-	.	.	.
CCOC(=O)c1c(CSc2cccs2)n(C)c2cc(Br)c(O)c(CN(C)C)c12	-	-	-	-	-	-	.	.	.
Cn1cc(/C=N/n2cnc3sc4c(c3c2=O)CCCC4)c2ccccc21	-	-	-	-	-	-	-	-	-
